Article PMC2650391 (Molecular cell, 2009)
Where no end group is shown, it is not given here.

Legend:
H3K4me3 = experiment: Global H3K4me3 levels, Western analysis of cell lysates; format: cell-based; conditions: demethylase transfection, ± ING4 overexpression
How it was run: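 Cells transfected with Rbp2 or Plu-1 demethylase, with or without ING4 overexpression. Whole-cell lysates probed by Western blot for H3K4me3. Four independent experiments, error bars S.E.M.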

HT1080 cells = experiment: TUNEL assay of ING4-dependent apoptosis; format: cell-based; conditions: HT1080, 400 ng/ml doxorubicin 20 hours, 48 hours after transfection
How it was run: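 HT1080 cells transfected with the plasmids, then given 400 ng/ml doxorubicin for 20 h, assayed 48 h after transfection. Cells fixed in methanol at −20C for 20 min, TUNEL-stained (TMR red) and mounted with DAPI. TUNEL-positive cells counted from images; s.e.m. from 3 independent fields.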

[1] = system: H3K4me peptides / ING4 PHD finger; experiment: Biotinylated histone peptide pull-down, Western analysis; format: binding; conditions: individual substitutions, GST-fusion proteins
[2] = system: purified polynucleosomes (H3K4me3); experiment: Polynucleosome binding, Western analysis; conditions: recombinant proteins
How it was run: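 Recombinant ING4 PHD finger proteins, wild type or carrying substitutions in the H3K4me3-binding surface, incubated with purified polynucleosomes. Bound material detected by Western blot with antibodies to the four core histones, H3K4me3 and H3K9me3.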

[3] = system: H3K4me3 at Smc4, Egln1, Ext1 promoters; experiment: ChIP Realtime-PCR, H3K4me3 levels at target promoters; format: cell-based; conditions: doxorubicin treatment, all samples
T47D cells = experiment: Soft agar assay, anchorage-independent growth; format: cell-based; conditions: colonies scored after 21 days, vs control vector
How it was run: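 T47D cells stably carrying pMSCV-ING4, pMSCV-ING4D213A or empty pMSCV; 55,000 cells plated in […] soft agar growth medium over a 1% agar base layer. Medium refreshed every three days; colonies counted at day 21. Four independent experiments, S.E.M.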

[4] = system: gene promoters in HT1080 cells; experiment: ChIP-chip on whole genome promoter tiling arrays; format: cell-based; conditions: doxorubicin treatment; 292 doxorubicin-induced target promoters
[5] = system: Egln1, Ext1 and Smc4 mRNA; experiment: mRNA expression Realtime-PCR; format: cell-based; conditions: HT1080; relative to untreated wild-type cells
How it was run: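 HT1080 cells stably carrying vector, Flag-ING4 or Flag-ING4D213A, with doxorubicin-induced DNA damage. Transcripts measured by real-time PCR with TaqMan gene expression assays. Values are relative change versus untreated wild-type cells; error bars s.e.m.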

PLU-1: H3K4me3-demethylase
total H3K4me3 levels (H3K4me3): decreased total H3K4me3 levels
ING4-dependent apoptosis (HT1080 cells): abrogated ING4-dependent apoptosis

W221A: ING4PHD with substitution W221A (EPTYCLCHQVSYGEMIGCDNPDCSIEAFHFACVGLTTKPRGKWFCPR; cysteine pairing not given here; also: GST fusion, end not given here)
binding of ING4PHD mutants to H3K4me peptides in pull-down [1]: abrogated binding of the ING4PHD to the H3K4me peptides

ING4PHD: recombinant ING4 PHD finger, aa 195–241 (EPTYCLCHQVSYGEMIGCDNPDCSIEWFHFACVGLTTKPRGKWFCPR; cysteine pairing not given here; also: GST fusion, end not given here)
interaction with H3K4me3 in nucleosomes [2]: occurs in the context of nucleosomes

COc1cccc2c1C(=O)c1c(O)c3c(c(O)c1C2=O)C[C@@](O)(C(=O)CO)C[C@@H]3O[C@H]1C[C@H](N)[C@H](O)[C@H](C)O1 [doxorubicin]
H3K4me3 levels at Smc4, Egln1 and Ext1 promoters [3]: modestly induced

Y198A: ING4PHD with substitution Y198A (EPTACLCHQVSYGEMIGCDNPDCSIEWFHFACVGLTTKPRGKWFCPR; cysteine pairing not given here; also: GST fusion, end not given here)
binding of ING4PHD mutants to H3K4me peptides in pull-down [1]: abrogated binding of the ING4PHD to the H3K4me peptides

RBP2: H3K4me3-demethylase
total H3K4me3 levels (H3K4me3): decreased total H3K4me3 levels
ING4-dependent apoptosis (HT1080 cells): abrogated ING4-dependent apoptosis

D213A: ING4PHD with substitution D213A (EPTYCLCHQVSYGEMIGCANPDCSIEWFHFACVGLTTKPRGKWFCPR; cysteine pairing not given here; also: GST fusion, end not given here)
binding of ING4PHD mutants to H3K4me peptides in pull-down [1]: abrogated binding of the ING4PHD to the H3K4me peptides

ING4D213A: ING4 with a point mutation that abrogates H3K4me3 binding
growth in soft agar (T47D cells): failed to inhibit soft agar growth
average occupancy on DNA damage-dependent promoters [4]: largely absent compared to the wild-type protein
baseline smc4 expression [5]: inhibits baseline expression
